Source: PubChem (SRMLSC)
The sample as a whole holds a higher share of hits than the screen did.
Lung fibro prol: blocks proliferation of human lung fibroblasts | LL 47 human lung fibroblast viability, ATP luminescence; stronger effect = lower value | viability, % at 10 µM | 85,000 compounds, 1.1% hits;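 active means viability at or below 50% in the single dose screen; inactive means viability above 50%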;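 further: compound exposure lasted 72 h before the ATP readout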
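Signal: luminescent ATP detection, CellTiter-Glo; assay system: LL 47 human lung fibroblasts; input: 1,150 cells/well; incubation: overnight cell rest, 72 h compound treatment at 37 °C; measure: % viability versus median cells-only luminescence; medium: IMEM growth medium with 15% fetal bovine serum; dosing: compound addition at 0.1% DMSO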
PTEN del growth: PTEN-deleted cell growth suppression; viability, % at 10 µM; HCT116 PTEN-null viability, CellTiter-Glo, 60 h; stronger effect = lower value; 140,000 compounds, 1.2% hits;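 active means viability at or below a set limit, 4 SD under the median of all tested compounds, cut at about 3.7% in these data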;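 further: PTEN knockout HCT116 line with beta catenin targeted HCT116 as companion control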
H69AR growth 86K: growth inhibitors of human H69AR lung tumor cells. H69AR lung tumor viability, ATP luminescence, 72 h; stronger effect = lower value. viability, % at 10 µM. 85,000 compounds, 6% hits. AID 598;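 active means viability at or below 40%; inactive means viability above 40%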;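 further: multidrug resistant small cell line overexpressing MRP-1 efflux transporter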
HCT116 bCat-KO: beta-catenin-lacking colon tumor cell growth suppression. HCT116 beta-catenin knockout viability, CellTiter-Glo, 60 h; stronger effect = lower value. viability, % at 10 µM. 140,000 compounds, 1.5% hits;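 active means viability at or under a set limit, the compound median less 4 SD, cut at about 6% in these data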
HUVEC inhibit: blocks proliferation of human endothelial cells. HUVEC proliferation, CellTiter-Glo luminescence, 72 h; stronger effect = lower value. viability, % at 10 µM (by protocol). 86,000 compounds, 1.1% hits. AID 648;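 active means viability at or below 30%; inactive means viability above 30%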
Large screens that a line does not name were inactive.

CN1CCCN(C(=O)/C=C/c2ccc(F)cc2)CC1	none (no result: Lung fibro prol, H69AR growth 86K, HUVEC inhibit)
Cc1[nH]c2ccccc2c1C(O)CN1CCN(c2cccc(C(F)(F)F)c2)CC1 (stereo not drawn)	Lung fibro prol 42.7, H69AR growth 86K 1.3, HUVEC inhibit 2.4
COC(=O)C1C(C(C)C)N(c2ccccc2)OC1(C)O (stereo not drawn)	none
CCOC(=O)c1cn(-c2nc(-c3ccc(Cl)c(Cl)c3)cs2)c2c(F)c(N3CCOCC3)c(F)cc2c1=O	PTEN del growth 1.2, HCT116 bCat-KO 1.7 (no result: Lung fibro prol, H69AR growth 86K, HUVEC inhibit)
COc1ccc(NC(=O)CSc2[nH]c(=O)cc(C)c2C#N)cc1OC	none
COc1ccc(C(c2nnnn2Cc2cccs2)N2CCN(c3ccc(F)cc3)CC2)cc1OC (stereo not drawn)	none
O=C1CCN(N=Nc2cccc(Cl)c2)N1	H69AR growth 86K 31
Cc1ccc(S(=O)(=O)Nc2cccc(-c3cn4ccsc4n3)c2)cc1	H69AR growth 86K 30.3
COc1cc(NC(=O)c2cc3c(C)nc4ccccc4c3o2)cc(OC)c1OC	H69AR growth 86K 35
CCn1cc(C(=O)N2CCN(c3cccc(Cl)c3)CC2)c2cc(OC)c(OC)cc2c1=O	none (no result: Lung fibro prol, H69AR growth 86K, HUVEC inhibit)
COc1c(Cl)cc(Cl)cc1CNCCNCC(C)O (stereo not drawn)	none (no result: Lung fibro prol, H69AR growth 86K, HUVEC inhibit)
COc1cccc(C2CC(C(F)(F)F)n3ncc(C(=O)NC(C)(C)C)c3N2)c1 (stereo not drawn)	none
Cc1nn(-c2ccc(Cl)cc2)c2sc(C(=O)N3CCN(c4ccccn4)CC3)cc12	H69AR growth 86K 21.0
CCCCOc1ccccc1NC(=O)Cn1c(-c2nonc2N)nc2ccccc21	PTEN del growth 1.6, HCT116 bCat-KO 1.8 (no result: Lung fibro prol, H69AR growth 86K, HUVEC inhibit)
CCSc1ncc(C#N)c(N)n1	none
CCN(c1cccc(C(F)(F)F)c1)S(=O)(=O)c1ccc2c(c1)CCN2C(C)=O	H69AR growth 86K 18
COc1ccc(-c2c3c(nc4sc(C(=O)Nc5ccccc5)c(N)c24)CCC3)cc1	H69AR growth 86K 30 (no result: PTEN del growth, HCT116 bCat-KO)
COC(=O)c1cc(OC)c(OC)cc1NC(=O)Cn1nnc(-c2ccccc2Cl)n1	H69AR growth 86K 34.8
Cc1ccc(S(=O)(=O)N2CCC(=O)N(CCOCc3cccc(C(F)(F)F)c3)CC2)cc1	none (no result: Lung fibro prol, H69AR growth 86K, HUVEC inhibit)
Cc1ccc(NC(=O)c2cccc(S(=O)(=O)N(C)c3ccccc3)c2)cc1S(=O)(=O)N1CCOCC1	none (no result: Lung fibro prol, H69AR growth 86K, HUVEC inhibit)
Cc1ccc(OCC(=O)n2nc(C)cc2C)c(C)c1	none
O=[N+]([O-])c1cc(-c2nc(-c3ccncc3)no2)ccc1Cl	PTEN del growth 2.3, HCT116 bCat-KO 2.8 (no result: Lung fibro prol, H69AR growth 86K, HUVEC inhibit)
CCc1cc2c(=O)n(-c3ccccc3)c(=S)[nH]c2s1	none
CCOC(=O)Cc1c(C)nc2c(-c3ccc(Cl)cc3)c(C)[nH]n2c1=O	H69AR growth 86K 38.7
Cc1occc1-c1nnc(SCC(=O)N2CCc3ccccc32)o1	H69AR growth 86K 1.3
COC1=Cc2c(ccc3ccc(=O)oc23)OC1(C)C	none
CCCC(CCC)C(=O)NCCN1CCOCC1	none
Cc1ccc(NCCC(=O)c2ccc(Cl)cc2)cc1C	none (no result: Lung fibro prol, H69AR growth 86K, HUVEC inhibit)
Cc1ccc(S(=O)(=O)CC(C)N2CCN(C3CCCCC3)CC2)cc1 (stereo not drawn)	none
c1ccc2c(c1)oc1c(NCCCn3ccnc3)ncnc12	none
C#CC[N+](C)(C)CCCCCCCCCC	none (no result: Lung fibro prol, H69AR growth 86K, HUVEC inhibit)
CC(C)(C)c1ccc(/C=C/C(=O)c2ccc(NC3=NCCCS3)cc2)cc1	PTEN del growth 0.9, HCT116 bCat-KO 1.1 (no result: Lung fibro prol, H69AR growth 86K, HUVEC inhibit)
O=C(Nc1ccc2nc(-c3cccnc3)[nH]c2c1)C12CC3CC(CC(C3)C1)C2	Lung fibro prol 47.5, H69AR growth 86K 30.1, HUVEC inhibit 6.0
N#CCSc1nc2cc(C(=O)N3CCCC3)ccc2c(=O)n1Cc1ccccc1	none (no result: Lung fibro prol, H69AR growth 86K, HUVEC inhibit)
C=C(C)C1Cc2c(C)nn(-c3nc(C)cc(C)n3)c2C1 (stereo not drawn)	H69AR growth 86K 3.2
CC(=O)NC(c1cccs1)c1cc([N+](=O)[O-])c2cccnc2c1O (stereo not drawn)	PTEN del growth 3.8, HCT116 bCat-KO 5.6 (no result: Lung fibro prol, H69AR growth 86K, HUVEC inhibit)
O=C(Cn1cnc2c(cnn2-c2ccccc2)c1=O)Nc1ccc(S(=O)(=O)N2CCOCC2)cc1	none (no result: Lung fibro prol, H69AR growth 86K, HUVEC inhibit)
CC(C)c1ccc(/C=C(\c2nc3ccccc3[nH]2)S(=O)(=O)c2ccccc2)cc1	PTEN del growth 1.9, HCT116 bCat-KO 1.8 (no result: Lung fibro prol, H69AR growth 86K, HUVEC inhibit)
Cc1cc(C)cc(NC(=O)CCn2ccnc2C)c1	none
Nc1cccc(C(=O)Nc2ccc3nc(-c4cccnc4)[nH]c3c2)c1	none
NC(=S)N/N=C/c1ccc(-c2ccc(Cl)c(Cl)c2)o1	none
COCCn1c(=NC(=O)c2cc(Cl)sc2Cl)sc2cc(S(N)(=O)=O)ccc21	PTEN del growth 2.3 (no result: Lung fibro prol, H69AR growth 86K, HUVEC inhibit)
CCOc1ccc(N(CCC#N)S(=O)(=O)c2ccc(OC)cc2)cc1	H69AR growth 86K 21
COc1cccc(-c2nnc3n2N=C(C(C)(C)C)CS3)c1	HCT116 bCat-KO 5.5
COc1ccc(C(CCNCc2ccc(F)cc2)c2ccc(F)cc2)cc1 (stereo not drawn)	PTEN del growth 1.2, HCT116 bCat-KO 1.2 (no result: Lung fibro prol, H69AR growth 86K, HUVEC inhibit)
O=C(Cc1ccc(Cl)cc1)Oc1cccc2cccnc12	PTEN del growth 3.0, HCT116 bCat-KO 4.2 (no result: Lung fibro prol, H69AR growth 86K, HUVEC inhibit)
Cc1ccc([N+](=O)[O-])cc1S(=O)(=O)N(C(=O)c1ccncc1)c1ccc2oc3c(c2c1)CCCC3	none (no result: Lung fibro prol, H69AR growth 86K, HUVEC inhibit)
Cc1ccc(CN2CCC(c3nc4ccc(Cl)cc4[nH]3)CC2)cc1	none (no result: Lung fibro prol, H69AR growth 86K, HUVEC inhibit)
Cc1ccc(S(=O)(=O)Nc2ccnc3ccccc23)cc1	none
CN(CCOc1ccc(-c2ccn(S(=O)(=O)c3ccc(Cl)cc3)n2)cc1)c1ccccn1	none (no result: Lung fibro prol, H69AR growth 86K, HUVEC inhibit)
Cc1nn(-c2nc3ccccc3[nH]2)c(N)c1-c1ccccc1	H69AR growth 86K 20
CCOc1ccc(N2C(=O)c3cccnc3C2Nc2ccc(OC)cc2)cc1 (stereo not drawn)	none
CC1CN(C(=O)c2ccccc2)C(=Nc2cccc(S(=O)(=O)N(C)C)c2)S1 (stereo not drawn)	none (no result: Lung fibro prol, H69AR growth 86K, HUVEC inhibit)
COC(=O)c1ccc(COc2ccccc2/C=C(\C#N)C(=O)Nc2ccc(C)cc2C)cc1	none (no result: Lung fibro prol, H69AR growth 86K, HUVEC inhibit)
Cc1ccc(C(=O)Nc2nc3ccc(S(C)(=O)=O)cc3s2)s1	H69AR growth 86K 38
CCOc1ccc2[nH]c(=O)c(CN(Cc3cccs3)C(CC)c3nnnn3C(C)(C)CC)cc2c1 (stereo not drawn)	H69AR growth 86K 4.9
COc1cc(/C=C2/C(=N)N3C=CSC3=NC2=O)ccc1OCCCOc1ccccc1C	H69AR growth 86K 6.1, HUVEC inhibit 15
N#Cc1c(-c2cccc(F)c2)cc(-c2ccccc2)nc1Br	none (no result: Lung fibro prol, H69AR growth 86K, HUVEC inhibit)
CC(=O)N1CCc2cc(S(=O)(=O)N3c4ccccc4CC3C)ccc21 (stereo not drawn)	H69AR growth 86K 20
CCn1c(SCC(=O)Nc2ccc3c(c2)c2ccccc2n3CC)nnc1-c1cnccn1	H69AR growth 86K 18
Cn1c(C(=O)Nc2ccc3c(c2)OCO3)cc2c(=O)n(C)c3ccccc3c21	H69AR growth 86K 31
COc1ccc2nc(NC(=O)c3cccc(OCc4c(C)noc4C)c3)sc2c1	H69AR growth 86K 21.2
O=C(CSc1nc2c(c(C(F)(F)F)n1)CCc1ccccc1-2)NCc1ccco1	H69AR growth 86K 30
Cc1onc(-c2ccccc2)c1C(=O)NC(=S)Nc1sc2c(c1C#N)CCCC2	none (no result: Lung fibro prol, H69AR growth 86K, HUVEC inhibit)
